Assay results as given in ChEMBL document CHEMBL3259723, “Membrane active vancomycin analogues: a strategy to combat bacterial resistance” (J Med Chem, 2014).
The source made the active and inactive calls. The rule behind the calls is not given here.

Assays:
Staphylococcus aureus [1] = assay: Antibacterial activity against methicillin-resistant Staphylococcus aureus ATCC 33591 assessed as induction of cytoplasmic membrane permeabilization measured within 5 mins by propidium iodide uptake assay; assay type: functional, organism-based
Summary of the method: (§1)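 Mid-log (6 h) cells harvested at 4 °C, washed and resuspended in PBS pH 7.2. Compound added to cells with 10 μM propidium iodide. Fluorescence (ex 535/em 617 nm) monitored 10 min at RT; the rise in PI fluorescence taken as inner membrane permeabilization.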

Staphylococcus aureus [2] = assay: Antibacterial activity against methicillin-resistant Staphylococcus aureus ATCC 33591 assessed as growth inhibition measured after 52 serial passages; assay type: functional, organism-based
Summary of the method: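 Serial passage: the MIC assay is run against MRSA, then cells from the one-half-MIC well of the previous assay are harvested and inoculated into fresh yeast-dextrose broth for the next MIC assay after 24 h incubation. Repeated for […] passages; MIC plotted against passage number and fold increase in MIC determined.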

Staphylococcus aureus [3] = assay: Bactericidal activity against methicillin-resistant Staphylococcus aureus ATCC 33591 assessed as log10 reduction of bacterial count at MIC measured over 24 hrs; assay type: functional
Summary of the method: (§2)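 MRSA in yeast-dextrose broth, starting inoculum 1.6 × 10^8 CFU/mL. […] Samples taken at 0, 1, 2, 3, 6 and 24 h, diluted 10-fold serially in saline and plated on yeast-dextrose agar. Colonies counted after 24 h at 37 °C; log10 CFU/mL reported.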

Staphylococcus aureus [4] = assay: Antibacterial activity against methicillin-resistant Staphylococcus aureus ATCC 33591 infected in CD-1 mouse neutropenic thigh infection model assessed as reduction of bacterial burden in thigh at 12 mg/kg, iv bid administered as 12 hrs interval measured after 24 hrs; assay type: functional, organism-based; parameters: dose 12 mg/kg
Summary of the method: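 Neutropenic mouse thigh model: about 50 μL MRSA inoculum injected into the thigh. About 1 h later, iv treatment twice at 12 h intervals with saline, vancomycin or compound at 12 mg/kg. At 24 h, thigh homogenate dilutions plated and incubated overnight at 37 °C; titer expressed as log10 CFU/g thigh.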

Staphylococcus aureus [5] = assay: Bactericidal activity against methicillin-resistant Staphylococcus aureus ATCC 33591 assessed as log10 reduction of bacterial count at 6 times MIC measured over 24 hrs; assay type: functional; summary of the method: as §2
Staphylococcus aureus [6] = assay: Bactericidal activity against methicillin-resistant Staphylococcus aureus ATCC 33591 infected in 90% human whole blood at 3.6 uM after 3 hrs; assay type: functional, organism-based
Summary of the method: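 MRSA (30 μL of 10^6 CFU/mL in 0.9% saline) mixed with compound at 3.6 μM and 270 μL fresh human whole blood. Incubated 3 h at 37 °C.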

[7] = Hemolytic activity in human RBC up to 1000 uM after 1 hr; assay type: ADME, cell-based; settings: erythrocyte
Summary of the method: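 Centrifuged, supernatant A540 read. Controls: no compound and 1 vol % Triton X-100 (100% lysis); % hemolysis = (A − A0)/(Atotal − A0) × 100.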

HeLa = assay: Cytotoxicity against human HeLa cells assessed as cell survival up to 100 uM after 24 hrs by MTT assay; assay type: cell-based
Summary of the method: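 HeLa cells grown in DMEM with 10% FBS to 70–80% confluency, then exposed to serially diluted compounds for 24 h at 37 °C, 5% CO2. MTT (5 mg/mL solution) added for 3 h, formazan dissolved in DMSO, A570 read. Survival calculated relative to untreated and 10% Triton X-100 controls.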

Staphylococcus aureus [8] = assay: Antibacterial activity against methicillin-resistant Staphylococcus aureus ATCC 33591 assessed as leakage of intracellular potassium ion at 10 uM measured for 10 mins by PBFI-AM dye-based spectrofluorometric analysis relative to control; assay type: functional
Summary of the method: (§3)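 Mid-log (6 h) cells washed twice and resuspended in 10 mM HEPES pH 7.2 with 0.5% glucose. Signal stabilized 60 s at RT, then 1 μM PBFI-AM added and a 2 min baseline recorded before compound.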

Staphylococcus aureus [9] = assay: Antibacterial activity against vancomycin-intermediate-resistant Staphylococcus aureus assessed as growth inhibition by broth microdilution method; assay type: functional
Summary of the method: (§4)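 Broth microdilution per CLSI; compounds serially diluted in sterile water, added to bacteria at 10^5 CFU/mL (diluted from 6 h cultures). Incubated at 37 °C, OD600 read. Triplicate wells, experiment done at least twice. Mean OD plotted against concentration and fitted sigmoidally; MIC taken where OD matches the no-bacteria control.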

Staphylococcus aureus [10] = assay: Antibacterial activity against methicillin-resistant Staphylococcus aureus ATCC 33591 assessed as induction of membrane depolarization measured at < 3 mins by DiSC3(5) dye-based spectrofluorometric analysis; assay type: functional, organism-based
Summary of the method: (§5)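 Membrane potential assay with DiSC3(5): dye added to cells until maximal uptake, seen as a fluorescence minimum (about 10 min). Compounds then added and depolarization followed as the fluorescence increase over a further 10 min.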

Enterococcus faecium [11] = assay: Antibacterial activity against vancomycin-resistant VanA phenotype of Enterococcus faecium ATCC 51559 assessed as induction of cytoplasmic membrane permeabilization at 10 uM measured for 10 mins by propidium iodide uptake assay; assay type: functional, organism-based; summary of the method: as §1
Enterococcus faecium [12] = assay: Antibacterial activity against vancomycin-resistant VanA phenotype of Enterococcus faecium ATCC 51559 assessed as leakage of intracellular potassium ion at 10 uM measured for 10 mins by PBFI-AM dye-based spectrofluorometric analysis; assay type: functional, organism-based; summary of the method: as §3
Enterococcus faecium [13] = assay: Antibacterial activity against vancomycin-resistant VanA phenotype of Enterococcus faecium ATCC 51559 assessed as induction of membrane depolarization measured at < 3 mins by DiSC3(5) dye-based spectrofluorometric analysis; assay type: functional, organism-based; summary of the method: as §5
Enterococcus faecium [14] = assay: Antibacterial activity against vancomycin-sensitive Enterococcus faecium ATCC 19634 assessed as growth inhibition by broth microdilution method; assay type: functional
Summary of the method: (§6)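 Broth microdilution per CLSI; compounds serially diluted in autoclaved water. Bacteria grown 6 h in suitable media, diluted to 10⁵ CFU/mL; compound added to bacterial suspension, incubated at 37 °C, OD600 read. Triplicate wells, experiment done at least twice; mean OD versus concentration sigmoidally fitted, MIC taken where OD equals no-bacteria control.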

Staphylococcus aureus [15] = assay: Antibacterial activity against methicillin-resistant Staphylococcus aureus ATCC 33591 assessed as growth inhibition by broth microdilution method; assay type: functional; summary of the method: as §4
Enterococcus faecium [16] = assay: Antibacterial activity against vancomycin-resistant VanA phenotype of Enterococcus faecium ATCC 51559 assessed as growth inhibition by broth microdilution method; assay type: functional; summary of the method: as §4
Staphylococcus aureus [17] = assay: Antibacterial activity against methicillin-sensitive Staphylococcus aureus MTCC 737 assessed as growth inhibition by broth microdilution method; assay type: functional; summary of the method: as §6
Enterococcus faecium [18] = assay: Potency index, ratio of dalbavancin MIC90 to compound MIC for vancomycin-resistant VanA phenotype of Enterococcus faecium ATCC 51559; assay type: functional
[19] = Hemolytic activity in human RBC up to 100 uM after 1 hr; assay type: ADME, cell-based; settings: erythrocyte
Summary of the method: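 Incubated 1 h at 37 °C, then centrifuged and supernatant A540 read. % hemolysis calculated against no-compound wells and 1 vol% Triton X-100 wells taken as 100% lysis.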

Row | SMILES | Activity (Staphylococcus aureus [1]) | Activity (Staphylococcus aureus [2]) | log10cfu (Staphylococcus aureus [3]) | Activity (Staphylococcus aureus [4]) | log10cfu (Staphylococcus aureus [5]) | Activity (Staphylococcus aureus [6]) | Activity [7] | Activity (HeLa) | Activity (Staphylococcus aureus [8]) | MIC (Staphylococcus aureus [9]) [µM] | Activity (Staphylococcus aureus [10]) | Activity (Enterococcus faecium [11]) | Activity (Enterococcus faecium [12]) | Activity (Enterococcus faecium [13]) | MIC (Enterococcus faecium [14]) [µM] | MIC (Staphylococcus aureus [15]) [µM] | MIC (Enterococcus faecium [16]) [µM] | MIC (Staphylococcus aureus [17]) [µM] | Ratio (Enterococcus faecium [18]) | Activity [19]
1 | CCCCCCCC[N+](C)(C)CCCNC(=O)[C@H]1NC(=O)[C@H]2NC(=O)[C@H](NC(=O)[C@@H]3NC(=O)[C@H](CC(N)=O)NC(=O)[C@H](NC(=O)[C@@H](CC(C)C)NC)[C@H](O)c4ccc(c(Cl)c4)Oc4cc3cc(c4O[C@@H]3O[C@H](CO)[C@@H](O)[C@H](O)[C@H]3O[C@H]3C[C@](C)(N)[C@H](O)[C@H](C)O3)Oc3ccc(cc3Cl)[C@H]2O)c2ccc(O)c(c2)-c2c(O)cc(O)cc21.O=C([O-])C(F)(F)F | Dose-dependent effect | Active | 8 | Active | 3 | Active | Non-toxic | Non-toxic | 43% | 0.4 | Dose-dependent effect | Active | Active | Dose-dependent effect | 0.15 | 0.31 | 12.5 | 0.31 | – | –
2 | CCCCCCCCCCCCCC[N+](C)(C)CCCNC(=O)[C@H]1NC(=O)[C@H]2NC(=O)[C@H](NC(=O)[C@@H]3NC(=O)[C@H](CC(N)=O)NC(=O)[C@H](NC(=O)[C@@H](CC(C)C)NC)[C@H](O)c4ccc(c(Cl)c4)Oc4cc3cc(c4O[C@@H]3O[C@H](CO)[C@@H](O)[C@H](O)[C@H]3O[C@H]3C[C@](C)(N)[C@H](O)[C@H](C)O3)Oc3ccc(cc3Cl)[C@H]2O)c2ccc(O)c(c2)-c2c(O)cc(O)cc21.O=C([O-])C(F)(F)F | Dose-dependent effect | Active | >5 | – | >5 | Active | – | Non-toxic | Active | 0.36 | Dose-dependent effect | Active | Active | Dose-dependent effect | 0.12 | 0.65 | 0.7 | 1.25 | 25 | Non-toxic
